# Assay results of several laboratories.
# Protocols differ between the studies behind these lines.
# Target: Calcium/calmodulin-dependent protein kinase type II subunit alpha (CAMK2A, Homo sapiens, UniProt Q9UQM7)
Structure (SMILES),test,setting,quantity,result
N#CC1(c2ccccn2)CCN(Cc2cc(C(=O)O)c(=O)n3ccccc23)CC1,"cell-free assay, competition with immobilised ligand",1 µM,remaining binding,83%
Cn1cc(-c2cccc(N3CCc4c(sc5c4CC(C)(C)C5)C3=O)c2CO)cc(Nc2ccncn2)c1=O,"enzyme activity, inhibitor",1 µM,inhibition,-7%
COc1ncccc1-c1cnn2ccc(N3CCN(C(=O)OC(C)C)CC3)nc12,"binding, competition with immobilised ligand",1 µM,remaining binding,70%
Cn1cc(-c2cc(F)cc(N3CCn4c(cc5c4CCCC5)C3=O)c2CO)cc(Nc2ccc(N3CCN(C4COC4)CC3)cn2)c1=O,"enzyme activity, inhibitor",0.1 µM,inhibition,12%
O=C(Nc1cccnn1)N1CCN([C@@H]2CCOc3cc(C(F)(F)F)ccc32)CC1,cell-free assay,20 µM,inhibition,3%
Cn1cncc1[C@](O)(COc1ccc(C#N)cc1-c1ccc(OC(F)(F)F)cc1)c1ccc(C#N)cc1,"cell-free assay, competition with immobilised ligand",1 µM,remaining binding,95%
Cc1ncc(C)n2nc(/C=C/c3nc(N4CCCC4)cc(N4CCOCC4)n3)nc12,"enzyme activity, inhibitor",10 µM,inhibition,6%
Nc1ncc(-c2nc(N3CCOCC3)nc(N3CCOCC3)n2)c(C(F)F)n1,"binding, competition with immobilised ligand",10 µM,remaining binding,64%
O=c1[nH]c2ccccc2n1C1CCN(Cc2ccc(-c3[nH]c4cc5ncnc5cc4nc3-c3ccccc3)cc2)CC1,cell-free assay,0.5 µM,remaining signal,109%
Cc1nn(C)cc1-c1nc2c(N3CCN(Cc4ccc(Cl)cc4)CC3)c(Cl)cnc2[nH]1,"binding, competition with immobilised ligand",1 µM,remaining binding,95%
